Kir21 block = inhibitors of mouse Kir2.1 inward-rectifier potassium channel. P35561. B-score at 10 µM. HEK293-Kir2.1, FluxOR thallium flux fluorescence; stronger effect = lower value. 310,000 compounds, 0.85% hits;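 active = fluorescence ratio B-score at or below minus 3 SD of library scores, with starting-brightness B-score within 2 SD, cut at about -4.2 in these data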;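 note: channel flux triggered by added potassium and thallium sulfate stimulus; B-score of peak minus minimum fluorescence over baseline after thallium stimulus; more negative B-score means stronger Kir2.1 block with less thallium influx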
TRPC6 inh = mouse TRPC6 channel inhibition | Q61143 | HEK293-TRPC6, membrane potential dye, ACh-evoked depolarization; stronger effect = lower value | B-score at 10 µM | 310,000 compounds, 1.1% hits;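 active = B-score under library mean minus 3 SD, initial fluorescence not abnormally high, positive integrated signal ratio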;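 note: B-score derived from integrated fluorescence ratio over the kinetic read; more negative B-score means stronger inhibition of depolarization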
TRPC6 activator = activates the mouse TRPC6 cation channel; Q61143; HEK293-TRPC6 membrane potential dye fluorescence; stronger effect = higher value; B-score at 10 µM; 310,000 compounds, 0.13% hits; AID 2550;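 active = B-score of the integrated fluorescence ratio above library mean plus 3 SD, and starting fluorescence ratio within library mean plus 5 SD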;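 note: higher score means more depolarization so channel activation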
TRPC4 agonist = TRPC4 (mouse) channel activation. Q9QUQ5. HEK293 TRPC4beta/mu-opioid, Fluo4 calcium fluorescence; stronger effect = higher value. B-score at 10 µM. 310,000 compounds, 0.49% hits. AID 2237;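 active = B-score above 5 SD of library B-scores, and initial fluorescence ratio not above library mean plus 5 SD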;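 note: positive B-score marks a calcium rise read as TRPC4 activation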
Target sequence (Q9QUQ5 whole entry, looked up): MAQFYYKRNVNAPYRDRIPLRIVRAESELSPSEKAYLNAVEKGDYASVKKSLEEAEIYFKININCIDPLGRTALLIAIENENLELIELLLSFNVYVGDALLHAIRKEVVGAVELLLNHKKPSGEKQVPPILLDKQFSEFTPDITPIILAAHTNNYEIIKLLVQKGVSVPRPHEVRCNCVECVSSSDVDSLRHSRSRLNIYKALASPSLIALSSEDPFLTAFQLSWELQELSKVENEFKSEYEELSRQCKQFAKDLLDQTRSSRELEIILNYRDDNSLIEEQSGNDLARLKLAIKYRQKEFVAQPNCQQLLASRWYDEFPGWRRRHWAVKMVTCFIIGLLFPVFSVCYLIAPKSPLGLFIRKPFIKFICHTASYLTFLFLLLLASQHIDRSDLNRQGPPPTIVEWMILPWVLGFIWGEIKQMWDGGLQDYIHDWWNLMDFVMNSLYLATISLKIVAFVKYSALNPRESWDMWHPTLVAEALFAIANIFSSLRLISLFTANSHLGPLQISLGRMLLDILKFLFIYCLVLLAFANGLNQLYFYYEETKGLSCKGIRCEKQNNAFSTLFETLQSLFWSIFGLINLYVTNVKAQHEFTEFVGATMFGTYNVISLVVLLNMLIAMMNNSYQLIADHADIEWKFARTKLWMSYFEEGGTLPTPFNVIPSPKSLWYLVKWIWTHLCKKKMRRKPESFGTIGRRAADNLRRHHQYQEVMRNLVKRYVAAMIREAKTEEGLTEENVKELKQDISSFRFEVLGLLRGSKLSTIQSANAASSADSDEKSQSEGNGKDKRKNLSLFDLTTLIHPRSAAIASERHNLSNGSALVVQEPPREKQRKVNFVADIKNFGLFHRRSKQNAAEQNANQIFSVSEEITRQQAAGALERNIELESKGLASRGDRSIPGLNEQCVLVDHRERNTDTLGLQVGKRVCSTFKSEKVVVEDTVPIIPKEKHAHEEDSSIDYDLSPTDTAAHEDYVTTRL
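Material: HEK293 stable line with TRPC4beta plus mu-opioid receptor; technique: Fluo4 calcium-sensitive dye fluorescence, kinetic, 1 Hz baseline; timing: Fluo4 dye loading 45 min at room temperature, 110 s recording; controls: assay buffer as low control, maximal DAMGO as high control; read-out: integrated baseline-normalised fluorescence ratio, converted to per-well B score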
TRPC4 PAM = allosteric potentiators of mouse TRPC4 channel. 310,000 compounds, 0.42% hits. HEK293 TRPC4beta/mu-opioid, DAMGO EC20, Fluo-4 Ca2+ flux; stronger effect = higher value. Q9QUQ5. B-score at 10 µM;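 active = B-score of calcium response area above 5 SD of library B-scores, with initial fluorescence ratio within 5 SD of library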;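 note: B-score of integrated fluorescence ratio over time as area under calcium response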
TRPC4 inh = inhibitors of mouse TRPC4 channel; HEK293 TRPC4beta/mu-opioid, DAMGO-evoked Fluo4 calcium flux; stronger effect = lower value; AID 2247; 300,000 compounds, 0.39% hits; B-score at 10 µM; Q9QUQ5;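 active = B-score over 3 SD under the library average, no early fluorescence shift, positive overall ratio signal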
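test system = HEK293 cells with stable TRPC4beta plus mu-opioid receptor expression | detection = Fluo4 Ca2+ flux fluorescence | read-out = integrated fluorescence ratio relative to baseline, converted to per-well B score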
TRPC4 spec 2 = second check of whether TRPC6 inhibitors also affect mouse TRPC4; shares compounds with TRPC6 inh; HEK293 TRPC4/MOR, membrane potential dye fluorescence; channel activated by saturating DAMGO dose; inhibition, % at 10 µM; 920 compounds, 42% hits;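 active = compounds whose fluorescence signal differed from control wells by over 3 SD, either direction, in both duplicate plates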
TRPC4 spec = tests whether TRPC6 inhibitors also affect mouse TRPC4. shares compounds with TRPC6 inh. HEK293 TRPC4/mu-opioid, membrane potential fluorescence. activity change, negative = inhibition, % at 10 µM. 920 compounds, 61% hits. AID 2777;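 active = rise or fall in signal beyond 3 SD of buffer-only wells in both replicate plates, either sign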;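 note: integrated kinetic ratio of fluorescence range over baseline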
HEK293 MPD ctr 2-1 = parental HEK293 nonspecific activity of TRPC6 inhibitors, second screen. shares compounds with TRPC6 inh. signal change vs control, % at 10 µM. 920 compounds, 31% hits. parental HEK293 membrane potential dye fluorescence; maximal acetylcholine challenge after compound addition;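 active = membrane potential signal moving either way by over 3 SD of the maximum-effect control, in both duplicate plates, meaning non-specific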
HEK293 MPD ctr-1 = counter-screen for TRPC6 inhibitors: effect in parental HEK293 cells. membrane potential signal change, % at 10 µM. 920 compounds, 60% hits. parental HEK293 membrane potential dye fluorescence. shares compounds with TRPC6 inh;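 active = membrane potential signal shifting up or down by more than 3 SD of buffer-only wells, on both duplicate plates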
HEK293 MPD ctr-2 = parental HEK293 nonspecific activity of TRPC6 modulators. membrane potential dye fluorescence. 2,400 compounds, 51% hits. AID 488924. shares compounds with TRPC6 inh. membrane potential signal change, % at 10 µM;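 active = membrane potential signal moves up or down beyond 5 SD from buffer-only wells, on both duplicate plates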
HEK293 MPD ctr 2-2 = second counter-screen for TRPC6 modulators: effect in parental HEK293 cells; shares compounds with TRPC6 inh; membrane potential dye fluorescence; after compound, maximal acetylcholine stimulation; inhibition, % at 10 µM; 2,400 compounds, 14% hits;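 active = membrane potential signal drops by more than 5 SD from the mean control signal, in both duplicate plates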;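 note: plate controls were acetylcholine ECmax control wells for no effect and buffer only wells for full effect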
TRPC4 ctr mod = mouse TRPC4 off-target activity of TRPC6 modulators; shares compounds with TRPC6 inh; percent change from control (negative = decrease, positive = increase), % at 10 µM; AID 488927; 2,400 compounds, 69% hits; HEK293 TRPC4/mu-opioid, membrane potential fluorescence;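 active = membrane potential signal moved up or down beyond 5 SD of buffer control wells, in both duplicate plates, actives on both sides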;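 note: plate controls were assay buffer wells for no effect and DAMGO maximal-effect wells for full effect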
TRPC4 ctr inh 2 = second selectivity test of TRPC6 modulators against mouse TRPC4; 2,400 compounds, 55% hits; inhibition, % at 10 µM; AID 488928; shares compounds with TRPC6 inh; HEK293 TRPC4/mu-opioid, membrane potential dye fluorescence; stimulated with maximal-effect DAMGO;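 active = drop in membrane potential signal beyond 5 SD of the control wells in both duplicate plates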;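 note: TRPC4 counter screen for TRPC6 hits run under conditions tuned for TRPC6 not TRPC4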
TRPC6 block conf = mouse TRPC6 inhibitor confirmation; shares compounds with TRPC6 inh; HEK293-TRPC6, membrane potential dye, ACh-evoked depolarization; inhibition, % at 10 µM; 3,300 compounds, 43% hits;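 active = fluorescence ratio falls more than 5 SD below the full-stimulation control mean, in both duplicate runs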;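 note: integrated fluorescence ratio of peak minus minimum over baseline after agonist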
TRPC6 act confirm = confirmation of mouse TRPC6 activators; shares compounds with TRPC6 inh; HEK293-TRPC6 membrane potential dye fluorescence, FDSS; activation, % at 10 µM; 2,800 compounds, 11% hits; AID 488961;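 active = ratio signal rise beyond 5 SD above unstimulated control wells' mean, seen in both duplicate runs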;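 note: plate controls were buffer EC0 wells for no effect and acetylcholine ECmax response for full effect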
An asterisk follows results filed as active; i = inactive; . = not tested or not shown. Compounds with a hit are over-represented: about 3% of the library has one in this group of screens.

SMILES	Kir21 block	TRPC6 inh	TRPC6 activator	TRPC4 agonist	TRPC4 PAM	TRPC4 inh	HEK293 MPD ctr-2	HEK293 MPD ctr 2-2	TRPC4 ctr mod	TRPC4 ctr inh 2	TRPC6 block conf	TRPC6 act confirm	others
O=[N+]([O-])c1nn(-c2ccc3c(c2)OCCO3)n(O)c1=NC1CCN(Cc2ccccc2)CC1	0.97	-8.6*	i	i	i	i	.	.	.	.	i	i	TRPC4 spec 2=i;TRPC4 spec=i;HEK293 MPD ctr 2-1=i;HEK293 MPD ctr-1=i
Cc1ccc(NC(=O)Nc2ccc(F)cc2)cc1Cl	0.7	i	i	i	i	i	.	.	.	.	.	.
CCCCOc1ccc(C(=O)OC(C)CN(C)C)cc1 (stereo not drawn)	-0.11	i	12*	i	i	i	218%*	i	35%*	34%*	i	102%*
COc1cc(/C=C2\C(=N)N3N=CSC3=NC2=O)ccc1OS(=O)(=O)c1ccccc1	-2.3	i	i	i	i	i	.	.	.	.	.	.
CC(C)NC(=S)NC(c1ccccc1)(c1ccccc1)c1ccccc1	0.44	i	i	i	i	i	.	.	.	.	.	.
CCC[N+]1(CC#CCC(c2ccccc2)c2ccccc2)CCCCC1	-4.2	-5.2*	i	i	i	i	i	i	12%*	i	42%*	i
COc1ccc(NS(=O)(=O)c2cccc(C(=O)O)c2)cc1	0.24	-5.4*	i	i	i	i	i	i	i	i	i	i
CN(C(=O)CC(NC(=O)c1ccccc1Cl)c1ccccc1)c1ccccc1 (stereo not drawn)	0.68	i	i	i	i	i	.	.	.	.	.	.
CN1CCC(N(C)S(=O)(=O)c2ccc(NC(=O)COc3ccc(Br)cc3Cl)cc2)CC1	-1.8	i	i	i	i	i	.	.	.	.	.	.
CC(C)NC(=S)Nc1c(N)[nH]c(=O)[nH]c1=O	1.1	i	i	i	i	i	.	.	.	.	.	.
O=[N+]([O-])c1ccccc1S(=O)(=O)N1CCCC(C(F)(F)F)C1 (stereo not drawn)	1.9	-5.1*	i	i	i	i	i	i	i	i	i	i
CCC(C(=O)NC1CCCC1)N(C(=O)c1snc(C(N)=O)c1N)c1ccc(C)cc1C (stereo not drawn)	-0.89	i	i	i	i	i	.	.	.	.	.	.
